ChEMBL document CHEMBL1126752, “Synthesis and biological activity of cis-(3aR)-(-)-2,3,3a,4,5,9b-hexahydro- 3-propyl-1H-benz[e]indole-9-carboxamide: a potent and selective 5-HT1A receptor agonist with good oral availability” (J Med Chem, 1993)
The source made the active and inactive calls. No cut-off for these calls is given here.

What was measured:
Mus musculus [1] = experiment: Swimming activity of the treated mice/control mice at 1.2 umol/kg, sc; type: functional
Mus musculus [2] = experiment: Effect on hypothermia in mice following subcutaneous administration; conditions: sc
Rattus norvegicus [3] = experiment: 5-HTP accumulation in hemispheres of reserpinized rats following peroral administration; type: functional; conditions: po
Mus musculus [4] = experiment: Effect on hypothermia in mice following peroral administration; conditions: po
Felis catus [5] = experiment: Inhibition of sympathetic nerve discharge (SND) in anesthetized cat; type: functional
In short: (§1)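 Adult cats (2.5-4.0 kg) anesthetized with ketamine 11 mg/kg im then chloralose 80 mg/kg iv. Animals paralyzed with gallamine, ventilated, and kept at 37-38 °C. Blood pressure recorded via femoral artery. Sympathetic activity quantified by cumulative integration. Increasing doses given iv cumulatively at 20-min intervals.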

Mus musculus [6] = experiment: Swimming activity of the treated mice/control mice at 39 umol/kg, sc; type: functional
Rattus norvegicus [7] = experiment: 5-HTP accumulation in corpus striatum of reserpinized rats following peroral administration; type: functional; conditions: po
Mus musculus [8] = experiment: Swimming activity of the treated mice/control mice at 3.9 umol/kg, sc (p < 0.001); type: functional
Rattus norvegicus [9] = experiment: In vivo motor activity at 12.5 umol/kg (po) in male rats expressed as accumulated counts/30 min (p < 0.001); type: functional
Rattus norvegicus [10] = experiment: 5-HTP accumulation in hemispheres of reserpinized rats following subcutaneous administration.; type: functional; conditions: sc
Rattus norvegicus [11] = experiment: In vivo motor activity at 12.5 umol/kg (sc) in male rats expressed as accumulated counts/30 min (p < 0.001); type: functional
Mus musculus [12] = experiment: Swimming activity of the treated mice/control mice at 12 umol/kg, sc (p < 0.001); type: functional
Rattus norvegicus [13] = experiment: 5-HTP accumulation in limbic system of reserpinized rats following subcutaneous administration; type: functional; conditions: sc
Felis catus [14] = experiment: Percent arterial blood pressure at sympathetic nerve discharge in anesthetized cat; type: functional; in short: as §1
[15] = target: T1, 5-hydroxytryptamine receptor 1A (Homo sapiens, UniProt P08908); experiment: Binding affinity against [3H]8-OH-DPAT-labeled 5-hydroxytryptamine 1A receptor sites in cloned CHO cells; type: cell-based
T1 sequence (P08908 whole entry): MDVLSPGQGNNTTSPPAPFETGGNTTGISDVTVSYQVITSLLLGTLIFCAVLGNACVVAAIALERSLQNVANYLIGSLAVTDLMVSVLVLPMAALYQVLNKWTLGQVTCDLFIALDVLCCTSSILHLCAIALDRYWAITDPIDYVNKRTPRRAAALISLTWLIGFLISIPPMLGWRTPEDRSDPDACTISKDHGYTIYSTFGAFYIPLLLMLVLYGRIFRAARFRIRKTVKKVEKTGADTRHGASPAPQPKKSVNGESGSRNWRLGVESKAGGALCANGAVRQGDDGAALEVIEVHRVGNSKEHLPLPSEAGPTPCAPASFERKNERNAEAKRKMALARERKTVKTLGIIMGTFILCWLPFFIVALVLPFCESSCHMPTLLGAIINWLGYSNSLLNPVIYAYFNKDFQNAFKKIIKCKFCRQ
In short: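 Competition binding against [3H]-8-OH-DPAT (85 Ci/mmol, 1.2 nM) using 11 dilutions of test compound. Receptor was cloned mammalian 5-HT1A expressed in CHO-K1 cells. IC50 from a one-site nonlinear least-squares fit, converted to Ki by Cheng-Prusoff. Ki reported ±SEM.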

Felis catus [16] = experiment: Maximum decrease in sympathetic nerve discharge in anesthetized cat.; type: functional; in short: as §1
Rattus norvegicus [17] = species on record: Rattus norvegicus; experiment: Inhibition of 5-HT1A cell firing in rats; type: functional
In short: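 Male Sprague-Dawley rats (280-330 g) under chloral hydrate anesthesia (400 mg/kg ip), drug given iv via femoral vein in distilled water. Dorsal raphe serotonergic neurons recorded extracellularly and confirmed histologically by dye deposit. Firing rate followed by integrated ratemeter.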

[18] = (§2) Half-life time in rats; type: ADME, organism-based; conditions: rat, in vivo
In short: (§3)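 Male Sprague-Dawley rats (300 g) sampled from arterial catheters 24 h after surgery over 10-24 h. Dosing was 5 µmol/kg iv and 40 µmol/kg po, with oral rats fasted 18 h. Parent drug in blood measured by GC/MS after pH 11 dichloromethane extraction with internal standard, samples run in duplicate. Availability from po/iv AUC ratio (n = 4).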

Rattus norvegicus [19] = experiment: 5-HTP accumulation in corpus striatum of reserpinized rats following subcutaneous administration.; type: functional; conditions: sc
Rattus norvegicus [20] = experiment: 5-HTP accumulation in limbic system of reserpinized rats following peroral administration; type: functional; conditions: po
Felis catus [21] = experiment: Maximum decrease in blood pressure observed following 1 mg/kg dose in anesthetized cat; type: functional; parameters: unit not given here; in short: as §1
Rattus norvegicus [22] = experiment: In vivo motor activity at 61 umol/kg (po) in male rats expressed as accumulated counts/30 min (p < 0.001); type: functional
Mus musculus [23] = experiment: Swimming activity of the treated mice/control mice at 41 umol/kg, sc (p < 0.001); type: functional
Rattus norvegicus [24] = experiment: Oral availability obtained from blood plasma levels of the parent compound following 1 uMol /kg intravenous and 20 umol /kg peroral administration; type: functional, organism-based
In short: (§4)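 Male Sprague-Dawley rats (300 g) with arterial catheters, sampled from 24 h after surgery for 10-24 h; oral groups starved 18 h with free water. Blood levels measured by GC/MS with internal standard, samples run in duplicate. Availability from po vs iv AUC (n = 4), dosed 1 μmol/kg iv and 20 μmol/kg po.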

Felis catus [25] = experiment: Maximum decrease in sympathetic nerve discharge in anesthetized cat; type: functional
In short: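 Cats (2.5-4.0 kg) anesthetized with ketamine 11 mg/kg im then chloralose 80 mg/kg iv, paralyzed with gallamine and ventilated, rectal temperature kept at 37-38 °C. Increasing iv doses given cumulatively at 20-min intervals; sympathetic activity quantified by cumulative integration and expressed as percent of control.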

Rattus norvegicus [26] = experiment: In vivo motor activity at 0.2 umol/kg (sc) in male rats expressed as accumulated counts/30 min (p < 0.05); type: functional
Rattus norvegicus [27] = experiment: 5-HTP accumulation in corpus striatum of reserpinized rats following subcutaneous administration; type: functional; conditions: sc
Rattus norvegicus [28] = experiment: 5-HTP accumulation in hemispheres of reserpinized rats following subcutaneous administration; type: functional; conditions: sc
[29] = as §2; type: ADME, organism-based; conditions: rat, in vivo; in short: as §4; remark: listed apart in the source
Rattus norvegicus [30] = experiment: DOPA accumulation in hemispheres of reserpinized rats following subcutaneous administration at highest dose tested (50 umol/kg); Inactive; type: functional, organism-based
Rattus norvegicus [31] = experiment: DOPA accumulation in limbic system of reserpinized rats following subcutaneous administration at highest dose tested (50 umol/kg); Inactive; type: functional, organism-based
Rattus norvegicus [32] = experiment: DOPA accumulation in corpus striatum of reserpinized rats following subcutaneous administration at highest dose tested (50 umol/kg); Inactive; type: functional, organism-based
Rattus norvegicus [33] = experiment: In vivo motor activity at 10 umol/kg (po) in male rats expressed as accumulated counts/30 min (p < 0.05)
Rattus norvegicus [34] = species on record: Rattus norvegicus; experiment: Compound was tested for gross behavioral response in rats; full-blown 5-HT syndrome; type: functional, organism-based
Rattus norvegicus [35] = experiment: DOPA accumulation in hemispheres of reserpinized rats following peroral administration at highest dose tested (50 umol/kg); Inactive; type: functional, organism-based
Rattus norvegicus [36] = experiment: DOPA accumulation in corpus striatum of reserpinized rats following peroral administration at highest dose tested (50 umol/kg); Inactive; type: functional, organism-based
Mus musculus [37] = experiment: Swimming activity of the treated mice/control mice at 4.0 umol/kg, sc (p < 0.001); type: functional
Rattus norvegicus [38] = experiment: DOPA accumulation in limbic system of reserpinized rats following peroral administration at highest dose tested (50 umol/kg); Inactive; type: functional, organism-based
Rattus norvegicus [39] = species on record: Rattus norvegicus; experiment: Compound was tested for gross behavioral response in rats; partial 5-HT syndrome; type: functional, organism-based
Rattus norvegicus [40] = experiment: Oral availability obtained from blood plasma levels of the parent compound following 5 umol /kg intravenous and 40 umol /kg peroral administration; type: functional, organism-based; in short: as §3

| Structure (SMILES) | Swimming activity (Mus musculus [1]) | ED50 (Mus musculus [2]) | ED50 (Rattus norvegicus [3]) | ED50 (Mus musculus [4]) | ED50 (Felis catus [5]) | ED50 (Rattus norvegicus [7]) | Swimming activity (Mus musculus [12]) | ED50 (Rattus norvegicus [13]) | BP (Felis catus [14]) | ED50 (Rattus norvegicus [17]) | ED50 (Rattus norvegicus [20]) | Max decrease (Felis catus [21]) | ED50 (Rattus norvegicus [30]) | ED50 (Rattus norvegicus [31]) | ED50 (Rattus norvegicus [32]) | Response (Rattus norvegicus [34]) | Response (Rattus norvegicus [39]) | also measured |
| --- | --- | --- | --- | --- | --- | --- | --- | --- | --- | --- | --- | --- | --- | --- | --- | --- | --- | --- |
| CCCN1CC[C@H]2c3c(cccc3C(N)=O)CC[C@H]21 (stereo in doubt; (-)-3a) [listing 1 of 2 here] | 1.5 | 0.4 µmol/kg | 0.28 µmol/kg | 2.8 µmol/kg | 0.049 µmol/kg | < 0.2 µmol/kg | 7.1 | 0.28 µmol/kg | 83% | 0.023 µmol/kg | 0.23 µmol/kg | 52 |  |  |  |  |  | Swimming activity (Mus musculus [6]): 1.1; Swimming activity (Mus musculus [8]): 4.7; Accumulated counts/30 min (Rattus norvegicus [9]): 173; ED50 (Rattus norvegicus [10]): 0.32 µmol/kg; Accumulated counts/30 min (Rattus norvegicus [11]): 249; Ki [15]: 1.9 nM; Max decrease (Felis catus [16]): 0; half-life [18]: 120 min; ED50 (Rattus norvegicus [19]): 0.07 µmol/kg |
| CCCN(CCC)C1CCc2cccc(O)c2C1 (racemic) [8-OH-DPAT] | 0.9 T/C | 3 µmol/kg | 7.6 µmol/kg | 30 µmol/kg | 0.03 µmol/kg | 7.9 µmol/kg | 4.6 T/C | 0.052 µmol/kg | 66% | 0.006 µmol/kg | 3 µmol/kg | 57 | inactive | inactive | inactive | Active |  | Accumulated counts/30 min (Rattus norvegicus [22]): 883; Swimming activity (Mus musculus [23]): 3.4 T/C; bioavailability (Rattus norvegicus [24]): 2.4%; Max decrease (Felis catus [25]): 2; Accumulated counts/30 min (Rattus norvegicus [26]): 66; ED50 (Rattus norvegicus [27]): 0.052 µmol/kg; ED50 (Rattus norvegicus [28]): 0.063 µmol/kg; half-life [29]: 60 min; Accumulated counts/30 min (Rattus norvegicus [33]): 17; ED50 (Rattus norvegicus [35]): inactive; ED50 (Rattus norvegicus [36]): inactive; Swimming activity (Mus musculus [37]): 6.7 T/C; ED50 (Rattus norvegicus [38]): inactive |
| CCCN1CC[C@H]2c3c(cccc3C(N)=O)CC[C@H]21 (stereo in doubt; (-)-3b) |  |  |  |  |  |  |  |  |  |  |  |  | inactive | inactive | inactive |  | Partially active |  |
| CCCN1CC[C@H]2c3c(cccc3C(N)=O)CC[C@H]21 (stereo in doubt; (-)-3a) [listing 2 of 2 here] |  |  |  |  |  |  |  |  |  |  |  |  |  |  |  | Active |  | bioavailability (Rattus norvegicus [40]): 46%; NA (Rattus norvegicus [30]): inactive; NA (Rattus norvegicus [31]): inactive; NA (Rattus norvegicus [32]): inactive; NA (Rattus norvegicus [35]): inactive; NA (Rattus norvegicus [36]): inactive; NA (Rattus norvegicus [38]): inactive |
| CCCN1CCC2c3c(cccc3C(N)=O)CC[C@@H]21 (single isomer, unassigned; (+)-3a) |  |  |  |  |  |  |  |  |  |  |  |  | inactive | inactive | inactive |  | Partially active |  |
